High-throughput results: PubChem BioAssay, Broad Institute
The list is not random: actives were taken first. Their share in the collection is about 2.6%.
HIV Env fusion: inhibitors of HIV Env-mediated cell fusion. 1.1% of 360,000 active. HeLa-JRFL Env/CEM21 cell fusion, luciferase. inhibition, % at 12.3 µM;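 active = mean replicate inhibition score of at least 50 and every replicate individually at or above 50; inconclusive = only one of the two criteria met; inactive = mean below 50 and not all replicates reaching 50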;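 also: 0% = plate neutral controls and 100% = maraviroc near 300 nM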
Vif imaging: blocks HIV Vif function | HEK293T cells, Vif self-association by quenched fluorescence, imaging, 24 h | inhibition, % at 7.49 µM | 0.35% of 340,000 active | AID 602346; in the data active = inhibition above about 50%, passing the limit was not always enough; inconclusive = no clear call, values can overlap the other calls; inactive = below about 31%
S100A4 inh HTS: S100A4-myosin IIA interaction inhibition | P26447 | S100A4/TAMRA-MyoIIA peptide fluorescence polarization | inhibition, % at 10.7 µM | 0.14% of 360,000 active;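 active = mean inhibition of at least 70% across replicates, with every replicate also reaching that level; inconclusive = mean inhibition reaches 70% but some replicates fall short; inactive = mean inhibition below 70%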
Target sequence (P26447 whole entry, looked up): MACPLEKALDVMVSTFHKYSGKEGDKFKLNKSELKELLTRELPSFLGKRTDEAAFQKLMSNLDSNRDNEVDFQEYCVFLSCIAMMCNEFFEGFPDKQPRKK
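Material: S100A4 monomer (human). Medium: Calcium-containing HEPES buffer, pH 7.2. Probe or stimulus: labelled myosin peptide probe, 5 nM. Compound dosing: one concentration per compound. Timing: polarization read 5 min after assay mix addition, stable 5–60 min. Benchmarks: DMSO as neutral control, TFP as positive control.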
Ecoli rRNA inh: inhibitors of bacterial rRNA selective over humanized ribosomes; E. coli WT GFP vs humanized-ribosome RFP mutants, fluorescence, 24 h; active compounds read low; DMSO median 0, no signal -100; GFP signal change (wild-type ribosome), % (no concentration beside the values); 1.6% of 350,000 active; AID 720706;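 active = significant combined selectivity score with lowered wild-type GFP, culture density cut under 30%, mutant RFP and density less affected; inactive = any of these conditions unmet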
FN deposit inh: fibronectin deposition inhibition; 0.086% of 350,000 active; AH1F fibroblasts, Alexa488-fibronectin deposition fluorescence, overnight; inhibition, % at 12.6 µM;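 active = mean inhibition across replicates of 30% or more, regardless of how many single replicates reach that level; inconclusive = mean under 30% yet at least half of replicates reach 30%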;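 also: positive control wells lacked labelled fibronectin entirely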
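Test system: AH1F fibroblast monolayer depositing Alexa488-labelled fibronectin into matrix. Input: 10000 cells per well. Technique: fluorescence, ex 485 nm, em 525 nm. Buffer or medium: DMEM plus 2% serum, read in PBS. Timing: 1 h cell adhesion before compound, then overnight fibronectin incubation. Compound: single dose, pinned. Read-out basis: inhibition from reduced deposited-fibronectin fluorescence.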
miR-122 sensor: blocks miR-122 activity in Huh7 sensor cells; Huh7 miR-122 Renilla luciferase sensor, 48 h; neutral wells = 0, positive control = 100; activation (reporter increase), % at 12.5 µM; 0.3% of 340,000 active;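 active = mean replicate activation score at least 90 and every replicate individually at or above 90; inconclusive = only one of the two criteria met; inactive = neither criterion met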;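 also: higher luciferase means less miR-122 activity so hits act as miR-122 inhibitors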
* = called active by the depositor; ? = inconclusive; . = not tested or not shown; + = active, no number; [ ] = another dose, or the depositor's remark.

SMILES	HIV Env fusion	Vif imaging	S100A4 inh HTS	Ecoli rRNA inh	FN deposit inh	miR-122 sensor
CCOC(=O)C1=C(O)/C(=C/c2cn(CC(=O)NCC3CCCO3)c3ccccc23)SC1=Nc1ccc(C)cc1 (stereo not given)	.	94.1*	.	.	.	3.2
C[C@@H]1CCCCO[C@@H](CN(C)CC2CCCCC2)[C@H](C)CN([C@H](C)CO)C(=O)c2cc(NC(=O)CCC(F)(F)F)ccc2O1	-0.4[16.7 µM]	.	.	1.6	.	-5.4[16.7 µM]
Cc1nc(-c2ccc(O)c(O)c2)cs1	.	67.3*	.	.	.	2.7
O=C(NN(c1ccccc1)c1ccccc1)c1ccc([N+](=O)[O-])o1	-9.9	8.4	3.3	-28.8*	4.5	0.4
CCCCCCn1c(N(CC)CC)nc2c1c(=O)[nH]c(=O)n2C	.	51.7*	.	.	.	.
CCNS(=O)(=O)c1ccc2c3c(cccc13)C(=O)N2	-46.7	1.4	.	.	-1.5	148.4*
CCNC(=O)C[C@@H]1CC[C@@H](NS(=O)(=O)c2ccc(F)cc2)[C@H](CO)O1	9.5[16.7 µM]	.	96.5*	1.9	5.5	.
C[C@@H]1CN([C@H](C)CO)C(=O)c2cc(NS(=O)(=O)c3ccccc3)ccc2O[C@@H](C)CCCCO[C@H]1CN(C)Cc1ccc(C(=O)O)cc1	-1.2[16.7 µM]	.	.	3.5	10.1	1.9[16.7 µM]
COc1ccc(NS(=O)(=O)c2cc(-c3cnc(C4CC4)o3)ccc2C)cc1	30.7	-14.8	-7.0	-7.5	13.0	292.9*
CCC1=NN(C(=O)c2ccc(Br)cc2)C(O)(c2ccc(C)cc2)C1 (stereo not given)	-8.6	-0.6	-5.3	-30.2*	-4.3	.
COc1ccccc1N(CC(=O)NCc1ccco1)S(=O)(=O)c1ccc(C)cc1	10.8	4.6	-2.3	-6.1	3.8	.
CCOC(=O)c1ccccc1NC(=O)Cn1c(-c2nonc2N)nc2ccccc21	-8.4	22.8	.	.	+	24.9
Cc1cc(NS(=O)(=O)c2ccc(NC(=S)NC(=O)c3ccc(Cl)cc3Cl)cc2)no1	.	-16.4	.	.	.	2.7
COc1ccc(-c2cc(C(=O)N(C)Cc3cccc(OC)c3OC)c3ccccc3n2)cc1OC	19.8	1.1	-3.9	-28.0*	16.4	26.4
CCN(CC)CCNC(=O)C12CC3CC(C)(CC(C)(C3)C1)C2	.	68.4*	.	.	.	0.1
COc1ccc(/C=C/C(=O)NCCNC(=O)c2ccccc2)cc1OC	-2.3	0.6	-2.7	-22.0*	-1.3	2.8
C[C@H]1CN([C@@H](C)CO)C(=O)c2cccc(NS(=O)(=O)c3ccc(F)cc3)c2O[C@@H]1CN(C)S(=O)(=O)c1ccccc1	-38.2[16.7 µM]	.	52.1	-1.7	.	-5.1[16.7 µM]
C[C@H]1CCCCO[C@H](CN(C)C(=O)Cc2ccccc2)[C@@H](C)CN([C@@H](C)CO)C(=O)c2cc(NC(=O)C3CCCCC3)ccc2O1	4.0[16.7 µM]	.	.	-6.9	.	-3.7[16.7 µM]
Cc1cc(C)c(S(=O)(=O)Nc2ccc(O)cc2)cc1C	.	-5.7	.	.	.	68.7
Cc1ccc(C(O)c2ncc(-c3ccccc3C)[nH]2)cc1F (stereo not given)	-2.7	-9.5	-2.6	.	0.5	20.6
COc1ccc2c3c(n(C)c2c1)[C@H](CO)N(C(=O)CN(C)C)CC31CCN(Cc2cccnc2)CC1	.	.	15.9	0.9	.	.
CCc1ccc(C(=O)N2CCC(c3nc4ccccc4s3)CC2)cc1	-3.5	-0.3	.	.	-1.1	0.0
NCCOc1ccccc1-c1ccccc1	.	50.4*	.	.	.	2.5
COc1ccc(C(C(=O)NC(C)(C)C)n2c(=O)c(-c3cc4ccccc4[nH]3)nc3ccccc32)cc1 (stereo not given)	11.4	.	-7.1	18.3	6.1	.
Cc1ccc(S(=O)(=O)Nc2ccc3c(c2)C(=O)N([C@@H](C)CO)C[C@H](C)[C@H](CN(C)S(=O)(=O)c2ccccc2)OCCCC[C@@H](C)O3)cc1	-18.5[16.7 µM]	.	-16.9	-1.7	1.1	4.3[16.7 µM]
SMILES	HIV Env fusion	Vif imaging	S100A4 inh HTS	Ecoli rRNA inh	FN deposit inh	miR-122 sensor
COc1ccc(OCC(=O)N2CCN(S(=O)(=O)c3ccc(Cl)s3)CC2)cc1	.	-10.3	144.4*	.	-3.5	-0.7
CO[C@@H]1CN(C)C(=O)c2ccc(NC(=O)c3ccc4c(c3)OCO4)cc2OC[C@@H](C)N(Cc2ccc3c(c2)OCO3)C[C@H]1C	-17.2[16.7 µM]	.	79.6*	-5.2	-3.8	.
Cn1c(=O)c2c(nc(Br)n2Cc2ccc3ccccc3c2)n(C)c1=O	58.5*	-24.0	.	.	-2.9	36.5
CC12CCC(=O)C=C1CCC1C2CCC2(C)C1CC1C3C(=O)N(Cc4ccccc4)C(=O)C3CC(=O)C12 (stereo not given)	60.8*	5.1	3.7	-13.0	8.1	.
Cc1ccc(N(C(=O)Cc2c[nH]c3ccccc23)C(C(=O)NC2CCCCC2)c2ccco2)cc1 (stereo not given)	84.2*	16.1	.	.	-4.2	-6.4
CCCNC(=O)C[C@H]1C[C@H]2c3cc(NC(=O)CN(C)C)ccc3O[C@H]2[C@H](CO)O1	88.8*[16.7 µM]	.	.	3.2	-19.7	5.1[16.7 µM]
CSc1ncnc2c1ncn2CCCNCc1ccccc1	-3.3	-1.0	-1.7	11.4	1.2	-4.1
Cc1cccc(C2C3=C(Nc4[nH]n(-c5ccccc5)c(=O)c42)c2ccccc2C3=O)c1 (stereo not given)	23.2	0.2	4.2	-38.0*	1.2	.
COc1ccc(CCNS(=O)(=O)c2ccccc2[N+](=O)[O-])cc1OC	-6.7	-4.9	-3.7	-1.9	-0.5	.
CCOC(=O)c1ccccc1NC(=O)COC(=O)CN1C(=O)NC2(CCCC2)C1=O	38.0	-6.0	-2.1	-31.8*	-5.8	3.7
O=C(NC(=S)Nc1ccccc1N1CCOCC1)c1ccccc1F	.	-22.2	0.3	-34.0*	4.8	5.8
Cc1ccc(CONS(=O)(=O)c2cc(C)ccc2C)cc1	.	-0.1	0.5	-60.0	-2.4	.
C[C@@H]1CCCCO[C@@H](CN(C)C(=O)Nc2ccc(C(F)(F)F)cc2)[C@H](C)CN([C@H](C)CO)C(=O)c2cc(NC(=O)NC3CCCCC3)ccc2O1	38.1[16.7 µM]	.	-3.3	4.0	-8.5	-9.5[16.7 µM]
CCCC#Cc1ccc2c(c1)O[C@@H](CN(C)CC1CCOCC1)[C@H](C)CN([C@H](C)CO)S2(=O)=O	.	.	-6.4	-5.3	.	6.5[16.7 µM]
C[C@H]1CN(C)C(=O)c2cccc([N+](=O)[O-])c2O[C@@H]1CN(C)C(=O)OC(C)(C)C	.	.	.	-4.8	-0.2	.
CCCOc1ccc(C(F)(F)F)cc1NC(=O)CCc1c(C)noc1C	98.5*	-6.2	55.7	-1.7	0.6	-9.2
O=C(CC1SC(=O)N(Cc2ccccc2)C1=O)Nc1nccs1 (stereo not given)	6.7	-5.4	7.7	7.6	-0.7	-15.2
